# Activity calls are given as the source filed them. The rule behind the calls is not given here.
# Columns and labels:
# Assay type in all cases: nucleic-acid assay
# Details in all cases: Bos taurus
# DNA [1] = assay: Displacement of ethidium bromide from calf thymus DNA at 3.5 to 75 uM by fluorescence spectrophotometric analysis
# DNA [2] = assay: Binding affinity to calf thymus DNA at 1:1 compound:DNA ratio by fluorescence titration method
# How it was run: (§1)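 Fluorescence titration: probe held at 30 μM in aqueous phosphate buffer, pH 7.0, at room temperature, with increasing concentrations of ct-DNA added. Emission spectra were recorded at each step.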
# DNA [3] = assay: Binding affinity to calf thymus DNA at 1:0.67 to 1:2 DNA:compound ratio by UV-Vis spectrophotometric analysis
# How it was run: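 Absorption spectra of the probe were recorded in aqueous phosphate buffer, pH 7.0, while ct-DNA was added gradually. Shifts in band position and changes in intensity were followed.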
# DNA [4] = assay: Binding affinity to calf thymus DNA assessed melting temperature at 1:1.5 compound:DNA ratio by thermal denaturation assay (reference value: 65.83 degC)
# DNA [5] = assay: Binding affinity to calf thymus DNA assessed melting temperature at 1:0.5 compound:DNA ratio by thermal denaturation assay (reference value: 65.83 degC)
# DNA [6] = assay: Binding affinity to calf thymus DNA at 30 uM by in presence of increasing concentration of DNA by Benesi-Hildebrand plot analysis
# DNA [7] = assay: Binding affinity to calf thymus DNA assessed melting temperature at 1:1 compound:DNA ratio by thermal denaturation assay (reference value: 65.83 degC)
# DNA [8] = assay: Binding affinity to calf thymus DNA assessed melting temperature at 2:1 compound:DNA ratio by thermal denaturation assay (reference value: 65.83 degC)
# DNA [9] = assay: Binding affinity to calf thymus DNA at 30 uM by fluorescence titration method; how it was run: as §1
SMILES,Activity (DNA [1]),Activity (DNA [2]),Activity (DNA [3]),Tm (DNA [4]) [°C],Tm (DNA [5]) [°C],K (DNA [6]) [×10⁴ /M],Tm (DNA [7]) [°C],Tm (DNA [8]) [°C],Activity (DNA [9])
C#CCN1C(=O)c2cccc3c(C#Cc4ccc(N(C)C)cc4)ccc(c23)C1=O,inactive,Active,inactive,,,,,,
C#CCN1C(=O)c2cccc3c(C#Cc4ccc(C#N)cc4)ccc(c23)C1=O,inactive,,inactive,64.3,65.6,3.98,64.9,63.2,Active

# — ChEMBL document CHEMBL2311475, “Highly solvatochromic fluorescent naphthalimides: design, synthesis, photophysical properties and fluorescence switch-on sensing of ct-DNA” (Bioorg Med Chem Lett, 2013)
